Converted amounts (≈) assume the structure as drawn.
What was measured:
Escherichia coli [1] = assay: Antibacterial activity against efflux pump lacking Escherichia coli assessed as inhibition of bacterial growth; assay type: functional, organism-based
Klebsiella pneumoniae [2] = assay: Antibacterial activity against multidrug resistant Klebsiella pneumoniae ATCC13883 assessed as inhibition of bacterial growth incubated for 24 hrs in MHI medium by twofold serial dilution method; assay type: functional
Klebsiella pneumoniae [3] = assay: Antibacterial activity against multidrug resistant Klebsiella pneumoniae ATCC43816 assessed as inhibition of bacterial growth incubated for 24 hrs in MHI medium by twofold serial dilution method; conditions: ATCC43816, 24 h
Pseudomonas aeruginosa [4] = assay: Antibacterial activity against efflux pump lacking/recombinant OM pore producing Pseudomonas aeruginosa assessed as inhibition of bacterial growth; assay type: functional, organism-based
Klebsiella pneumoniae [5] = assay: Antibacterial activity against multidrug resistant Klebsiella pneumoniae ATCC13883 assessed as inhibition of bacterial growth incubated for 24 hrs in M9-MOPS medium by twofold serial dilution method; assay type: functional
Escherichia coli [6] = assay: Antibacterial activity against Escherichia coli SQ110 DTC C2610A incubated for 24 hrs by twofold serial dilution method; assay type: functional
Procedure, shortened: (§1)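 E. coli SQDTC (TolC-deficient, single rRNA operon) carrying LZD-resistant 23S rRNA substitutions. Compounds come from 10 mM DMSO stocks and are twofold serially diluted in 96-well plates.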

Escherichia coli [7] = assay: Antibacterial activity against Escherichia coli SQ110 DTC G2032A incubated for 24 hrs by twofold serial dilution method; assay type: functional; procedure, shortened: as §1
Escherichia coli [8] = assay: Antibacterial activity against wild type Escherichia coli assessed as inhibition of bacterial growth; assay type: functional, organism-based
Acinetobacter baumannii [9] = assay: Antibacterial activity against recombinant OM pore producing Acinetobacter baumannii assessed as inhibition of bacterial growth; assay type: functional, organism-based
Staphylococcus aureus = assay: Antibacterial activity against Staphylococcus aureus ATCC 25923 incubated for 24 hrs by twofold serial dilution method; assay type: functional
Procedure, shortened: (§2)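 MICs by twofold serial dilution in 96-well plates from 10 mM DMSO stocks. Cultures grown in the indicated media; for E. coli, A. baumannii and P. aeruginosa, inducers were 0.1% arabinose, 1% arabinose and 0.1 mM IPTG respectively.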

Escherichia coli [10] = assay: Antibacterial activity against recombinant OM pore producing Escherichia coli assessed as inhibition of bacterial growth; assay type: functional, organism-based
Acinetobacter baumannii [11] = assay: Antibacterial activity against efflux pump lacking/recombinant OM pore producing Acinetobacter baumannii assessed as inhibition of bacterial growth; assay type: functional, organism-based
Escherichia coli [12] = assay: Antibacterial activity against Escherichia coli SQ110 DTC incubated for 24 hrs by twofold serial dilution method; assay type: functional; procedure, shortened: as §2
Pseudomonas aeruginosa [13] = assay: Antibacterial activity against multidrug resistant Pseudomonas aeruginosa BAA 2108 assessed as inhibition of bacterial growth incubated for 24 hrs in M9-MOPS medium by twofold serial dilution method; assay type: functional
Escherichia coli [14] = assay: Antibacterial activity against Escherichia coli SQ110 incubated for 24 hrs by twofold serial dilution method; assay type: functional; procedure, shortened: as §2
Pseudomonas aeruginosa [15] = assay: Antibacterial activity against multidrug resistant Pseudomonas aeruginosa BAA 2109 assessed as inhibition of bacterial growth incubated for 24 hrs in MHI medium by twofold serial dilution method; assay type: functional
Escherichia coli [16] = assay: Antibacterial activity against efflux pump lacking/recombinant OM pore producing Escherichia coli incubated for 24 hrs by twofold serial dilution method; assay type: functional
Procedure, shortened: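 E. coli efflux-knockout/hyperporinated strain grown in M9 medium with 50 mM MOPS (pH 7.2) and 0.2% xylose. OM pore induced with 0.1% arabinose. Compounds come from 10 mM DMSO stocks and are twofold serially diluted in 96-well plates.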

Pseudomonas aeruginosa [17] = assay: Antibacterial activity against recombinant OM pore producing Pseudomonas aeruginosa assessed as inhibition of bacterial growth; assay type: functional, organism-based
Acinetobacter baumannii [18] = assay: Antibacterial activity against efflux pump lacking Acinetobacter baumannii assessed as inhibition of bacterial growth; assay type: functional, organism-based
Pseudomonas aeruginosa [19] = assay: Antibacterial activity against multidrug resistant Pseudomonas aeruginosa BAA 2108 assessed as inhibition of bacterial growth incubated for 24 hrs in MHI medium by twofold serial dilution method; assay type: functional
Pseudomonas aeruginosa [20] = assay: Antibacterial activity against efflux pump lacking/recombinant OM pore producing Pseudomonas aeruginosa incubated for 24 hrs by twofold serial dilution method; assay type: functional; procedure, shortened: as §2
Acinetobacter baumannii [21] = assay: Antibacterial activity against efflux pump lacking/recombinant OM pore producing Acinetobacter baumannii incubated for 24 hrs by twofold serial dilution method; assay type: functional; procedure, shortened: as §2
Acinetobacter baumannii [22] = assay: Antibacterial activity against multidrug resistant Acinetobacter baumannii AYE assessed as inhibition of bacterial growth incubated for 24 hrs in M9-MOPS medium by twofold serial dilution method; assay type: functional
Acinetobacter baumannii [23] = assay: Antibacterial activity against multidrug resistant Acinetobacter baumannii AYE assessed as inhibition of bacterial growth incubated for 24 hrs in MHI medium by twofold serial dilution method; assay type: functional
Klebsiella aerogenes = assay: Antibacterial activity against multidrug resistant Klebsiella aerogenes ATCC13048 assessed as inhibition of bacterial growth incubated for 24 hrs in M9-MOPS medium by twofold serial dilution method; assay type: functional
Pseudomonas aeruginosa [24] = assay: Antibacterial activity against efflux pump lacking Pseudomonas aeruginosa assessed as inhibition of bacterial growth; assay type: functional, organism-based
Pseudomonas aeruginosa [25] = assay: Antibacterial activity against multidrug resistant Pseudomonas aeruginosa BAA 2109 assessed as inhibition of bacterial growth incubated for 24 hrs in […] medium by twofold serial dilution method; assay type: functional
Escherichia coli [26] = assay: Antibacterial activity against efflux pump lacking/recombinant OM pore producing Escherichia coli assessed as inhibition of bacterial growth; assay type: functional, organism-based
Acinetobacter baumannii [27] = assay: Antibacterial activity against multidrug resistant Acinetobacter baumannii Ab5075 assessed as inhibition of bacterial growth incubated for 24 hrs in M9-MOPS medium by twofold serial dilution method; assay type: functional
Acinetobacter baumannii [28] = assay: Antibacterial activity against wild type Acinetobacter baumannii assessed as inhibition of bacterial growth; assay type: functional, organism-based
Klebsiella pneumoniae [29] = assay: Antibacterial activity against multidrug resistant Klebsiella pneumoniae ATCC43816 assessed as inhibition of bacterial growth incubated for 24 hrs in MHI medium by twofold serial dilution method; assay type: functional
Klebsiella pneumoniae [30] = assay: Antibacterial activity against multidrug resistant Klebsiella pneumoniae ATCC43816 assessed as inhibition of bacterial growth incubated for 24 hrs in M9-MOPS medium by twofold serial dilution method; assay type: functional
Pseudomonas aeruginosa [31] = assay: Antibacterial activity against wild type Pseudomonas aeruginosa assessed as inhibition of bacterial growth; assay type: functional, organism-based
Acinetobacter baumannii [32] = assay: Antibacterial activity against multidrug resistant Acinetobacter baumannii Ab5075 assessed as inhibition of bacterial growth incubated for 24 hrs in MHI medium by twofold serial dilution method; assay type: functional

Compound: O=C1O[C@@H](CO)CN1c1ccc(-c2cccnc2)c(F)c1
- IC50 (Escherichia coli [1]): 2.8 µM
- MIC (Klebsiella pneumoniae [2]): > 200 µM
- MIC (Klebsiella pneumoniae [3]): > 200 µM
- IC50 (Pseudomonas aeruginosa [4]): 6 µM
- MIC (Klebsiella pneumoniae [5]): 200 µM (≈ 57.7 µg/mL)
- MIC (Escherichia coli [6]): 25 µM (≈ 7.21 µg/mL)
- MIC (Escherichia coli [7]): 50 µM (≈ 14.4 µg/mL)
- IC50 (Escherichia coli [8]): > 100 µM
- IC50 (Acinetobacter baumannii [9]): 19 µM
- MIC (Staphylococcus aureus): 1.56 µM (≈ 0.45 µg/mL)
- IC50 (Escherichia coli [10]): 14.5 µM
- IC50 (Acinetobacter baumannii [11]): 4.3 µM
- MIC (Escherichia coli [12]): 12.5 µM (≈ 3.6 µg/mL)
- MIC (Pseudomonas aeruginosa [13]): > 200 µM
- MIC (Escherichia coli [14]): > 100 µM
- MIC (Pseudomonas aeruginosa [15]): > 200 µM
- MIC (Escherichia coli [16]): 25 µM
- IC50 (Pseudomonas aeruginosa [17]): 75.3 µM
- IC50 (Acinetobacter baumannii [18]): 4.3 µM
- MIC (Pseudomonas aeruginosa [19]): > 200 µM
- MIC (Pseudomonas aeruginosa [20]): 6.25 µM
- MIC (Acinetobacter baumannii [21]): 12.5 µM
- MIC (Acinetobacter baumannii [22]): 100 µM (≈ 28.8 µg/mL)
- MIC (Acinetobacter baumannii [23]): > 200 µM
- MIC (Klebsiella aerogenes): 200 µM (≈ 57.7 µg/mL)
- IC50 (Pseudomonas aeruginosa [24]): 4.7 µM
- MIC (Pseudomonas aeruginosa [25]): > 200 µM
- IC50 (Escherichia coli [26]): 3.2 µM
- MIC (Acinetobacter baumannii [27]): 100 µM (≈ 28.8 µg/mL)
- IC50 (Acinetobacter baumannii [28]): 19 µM
- MIC (Klebsiella pneumoniae [29]): > 200 µM
- MIC (Klebsiella pneumoniae [30]): > 200 µM
- IC50 (Pseudomonas aeruginosa [31]): > 100 µM
- MIC (Acinetobacter baumannii [32]): > 200 µM

Compound: NCc1ccc(-c2ccc(N3C[C@H](CO)OC3=O)cc2F)cc1
- IC50 (Escherichia coli [1]): 1.7 µM
- MIC (Klebsiella pneumoniae [2]): > 200 µM
- MIC (Klebsiella pneumoniae [3]): > 200 µM
- IC50 (Pseudomonas aeruginosa [4]): 8.1 µM
- MIC (Klebsiella pneumoniae [5]): 100 µM (≈ 31.6 µg/mL)
- MIC (Escherichia coli [6]): 50 µM (≈ 15.8 µg/mL)
- MIC (Escherichia coli [7]): 100 µM (≈ 31.6 µg/mL)
- IC50 (Escherichia coli [8]): 18.1 µM
- IC50 (Acinetobacter baumannii [9]): 14.3 µM
- MIC (Staphylococcus aureus): 6.25 µM (≈ 1.98 µg/mL)
- IC50 (Escherichia coli [10]): 2.6 µM
- IC50 (Acinetobacter baumannii [11]): 8.2 µM
- MIC (Escherichia coli [12]): 50 µM (≈ 15.8 µg/mL)
- MIC (Pseudomonas aeruginosa [13]): > 200 µM
- MIC (Escherichia coli [14]): > 100 µM
- MIC (Pseudomonas aeruginosa [15]): > 200 µM
- MIC (Escherichia coli [16]): > 100 µM
- IC50 (Pseudomonas aeruginosa [17]): 26.3 µM
- IC50 (Acinetobacter baumannii [18]): 17.7 µM
- MIC (Pseudomonas aeruginosa [19]): > 200 µM
- MIC (Pseudomonas aeruginosa [20]): 12.5 µM
- MIC (Acinetobacter baumannii [21]): 25 µM
- MIC (Acinetobacter baumannii [22]): > 200 µM
- MIC (Acinetobacter baumannii [23]): > 200 µM
- MIC (Klebsiella aerogenes): 100 µM (≈ 31.6 µg/mL)
- IC50 (Pseudomonas aeruginosa [24]): 3.3 µM
- MIC (Pseudomonas aeruginosa [25]): > 200 µM
- IC50 (Escherichia coli [26]): 2.6 µM
- MIC (Acinetobacter baumannii [27]): > 200 µM
- IC50 (Acinetobacter baumannii [28]): 54.5 µM
- MIC (Klebsiella pneumoniae [29]): > 200 µM
- MIC (Klebsiella pneumoniae [30]): 200 µM (≈ 63.3 µg/mL)
- IC50 (Pseudomonas aeruginosa [31]): 23 µM
- MIC (Acinetobacter baumannii [32]): > 200 µM
